Measured values published in ChEMBL document CHEMBL2034841, “Synthesis and evaluation of (2-(4-methoxyphenyl)-4-quinolinyl)(2-piperidinyl)methanol (NSC23925) isomers to reverse multidrug resistance in cancer” (J Med Chem, 2012).
Activity calls are given as the source filed them. No cut-off for these calls is given here.

Tests used:
[1] = target: T1, ATP-dependent translocase ABCB1 (Homo sapiens, UniProt P08183); assay: Inhibition of MDR1-mediated drug resistance in human multidrug-resistant SKOV3TR cells at 0.1 uM assessed as potentiation of paclitaxel potency by incubated for 6 days by MTT assay; type: cell-based; details: 144 h
T1 sequence (P08183 whole entry): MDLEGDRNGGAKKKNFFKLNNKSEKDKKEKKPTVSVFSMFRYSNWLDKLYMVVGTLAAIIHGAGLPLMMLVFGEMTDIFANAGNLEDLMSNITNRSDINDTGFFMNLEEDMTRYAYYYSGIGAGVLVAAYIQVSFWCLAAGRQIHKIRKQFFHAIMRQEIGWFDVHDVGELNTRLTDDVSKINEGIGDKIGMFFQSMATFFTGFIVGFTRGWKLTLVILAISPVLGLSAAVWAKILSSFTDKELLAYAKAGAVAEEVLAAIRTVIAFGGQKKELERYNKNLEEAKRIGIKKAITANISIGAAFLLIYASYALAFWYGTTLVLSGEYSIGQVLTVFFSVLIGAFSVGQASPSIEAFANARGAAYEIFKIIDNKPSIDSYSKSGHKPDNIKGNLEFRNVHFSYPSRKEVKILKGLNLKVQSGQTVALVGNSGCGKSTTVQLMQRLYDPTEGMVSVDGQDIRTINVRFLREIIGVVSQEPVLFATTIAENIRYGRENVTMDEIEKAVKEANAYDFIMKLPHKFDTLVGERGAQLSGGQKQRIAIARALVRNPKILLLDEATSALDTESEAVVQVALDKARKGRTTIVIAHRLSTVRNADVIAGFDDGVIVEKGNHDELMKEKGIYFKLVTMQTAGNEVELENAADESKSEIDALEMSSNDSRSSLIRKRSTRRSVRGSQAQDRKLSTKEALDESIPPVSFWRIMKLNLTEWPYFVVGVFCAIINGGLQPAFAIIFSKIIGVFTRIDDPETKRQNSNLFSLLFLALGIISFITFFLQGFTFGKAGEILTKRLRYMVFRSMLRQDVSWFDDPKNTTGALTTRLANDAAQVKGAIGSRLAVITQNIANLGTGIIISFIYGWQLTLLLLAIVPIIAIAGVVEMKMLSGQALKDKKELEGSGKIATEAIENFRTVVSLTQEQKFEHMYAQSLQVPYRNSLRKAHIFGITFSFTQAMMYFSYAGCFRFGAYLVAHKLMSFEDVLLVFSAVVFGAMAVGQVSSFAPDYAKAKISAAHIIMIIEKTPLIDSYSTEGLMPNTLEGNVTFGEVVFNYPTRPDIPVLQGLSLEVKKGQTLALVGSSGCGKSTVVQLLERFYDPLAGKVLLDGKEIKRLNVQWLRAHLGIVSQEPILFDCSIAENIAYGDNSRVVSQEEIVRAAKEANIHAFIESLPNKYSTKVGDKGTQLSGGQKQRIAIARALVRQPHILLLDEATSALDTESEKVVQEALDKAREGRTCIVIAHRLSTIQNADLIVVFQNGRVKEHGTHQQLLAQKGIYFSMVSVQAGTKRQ
Method in brief: (§1)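 SKOV-3_TR cells were seeded at 2000/well in RPMI 1640 complete medium with varying paclitaxel concentrations plus the test agent at a fixed 0.1, 0.5 or 1 μM for 6 days. Viability was read by MTT, and IC50 was taken from fitted dose–response curves in triplicate wells. Fold reversal = IC50 without agent ÷ IC50 with agent.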

[2] = target: T1, ATP-dependent translocase ABCB1; assay: Inhibition of MDR1-mediated drug resistance in human multidrug-resistant SKOV3TR cells at 0.5 uM assessed as potentiation of paclitaxel potency by incubated for 6 days by MTT assay; type: cell-based; details: 144 h; method in brief: as §1
[3] = target: T1, ATP-dependent translocase ABCB1; assay: Inhibition of MDR1-mediated drug resistance in human multidrug-resistant SKOV3TR cells at 1 uM assessed as potentiation of paclitaxel potency by incubated for 6 days by MTT assay; type: cell-based; details: 144 h; method in brief: as §1
SKOV-3TR (Homo sapiens) [4] = assay: Antitumor activity against human multidrug-resistant SKOV-3TR cells xenografted in Crl:SHO-Prkdc'SCIDHr'hr nude mouse assessed as tumor growth inhibition at 20 mg/kg, ip dosed twice weekly for two weeks starting two weeks post tumor cells implantation
[5] = target: Multidrug resistance-associated protein 1 (Homo sapiens, UniProt P33527); assay: Inhibition of MRP1-mediated drug resistance in human multidrug-resistant H-69AR cells; type: cell-based
Sequence of Multidrug resistance-associated protein 1 (P33527 whole entry): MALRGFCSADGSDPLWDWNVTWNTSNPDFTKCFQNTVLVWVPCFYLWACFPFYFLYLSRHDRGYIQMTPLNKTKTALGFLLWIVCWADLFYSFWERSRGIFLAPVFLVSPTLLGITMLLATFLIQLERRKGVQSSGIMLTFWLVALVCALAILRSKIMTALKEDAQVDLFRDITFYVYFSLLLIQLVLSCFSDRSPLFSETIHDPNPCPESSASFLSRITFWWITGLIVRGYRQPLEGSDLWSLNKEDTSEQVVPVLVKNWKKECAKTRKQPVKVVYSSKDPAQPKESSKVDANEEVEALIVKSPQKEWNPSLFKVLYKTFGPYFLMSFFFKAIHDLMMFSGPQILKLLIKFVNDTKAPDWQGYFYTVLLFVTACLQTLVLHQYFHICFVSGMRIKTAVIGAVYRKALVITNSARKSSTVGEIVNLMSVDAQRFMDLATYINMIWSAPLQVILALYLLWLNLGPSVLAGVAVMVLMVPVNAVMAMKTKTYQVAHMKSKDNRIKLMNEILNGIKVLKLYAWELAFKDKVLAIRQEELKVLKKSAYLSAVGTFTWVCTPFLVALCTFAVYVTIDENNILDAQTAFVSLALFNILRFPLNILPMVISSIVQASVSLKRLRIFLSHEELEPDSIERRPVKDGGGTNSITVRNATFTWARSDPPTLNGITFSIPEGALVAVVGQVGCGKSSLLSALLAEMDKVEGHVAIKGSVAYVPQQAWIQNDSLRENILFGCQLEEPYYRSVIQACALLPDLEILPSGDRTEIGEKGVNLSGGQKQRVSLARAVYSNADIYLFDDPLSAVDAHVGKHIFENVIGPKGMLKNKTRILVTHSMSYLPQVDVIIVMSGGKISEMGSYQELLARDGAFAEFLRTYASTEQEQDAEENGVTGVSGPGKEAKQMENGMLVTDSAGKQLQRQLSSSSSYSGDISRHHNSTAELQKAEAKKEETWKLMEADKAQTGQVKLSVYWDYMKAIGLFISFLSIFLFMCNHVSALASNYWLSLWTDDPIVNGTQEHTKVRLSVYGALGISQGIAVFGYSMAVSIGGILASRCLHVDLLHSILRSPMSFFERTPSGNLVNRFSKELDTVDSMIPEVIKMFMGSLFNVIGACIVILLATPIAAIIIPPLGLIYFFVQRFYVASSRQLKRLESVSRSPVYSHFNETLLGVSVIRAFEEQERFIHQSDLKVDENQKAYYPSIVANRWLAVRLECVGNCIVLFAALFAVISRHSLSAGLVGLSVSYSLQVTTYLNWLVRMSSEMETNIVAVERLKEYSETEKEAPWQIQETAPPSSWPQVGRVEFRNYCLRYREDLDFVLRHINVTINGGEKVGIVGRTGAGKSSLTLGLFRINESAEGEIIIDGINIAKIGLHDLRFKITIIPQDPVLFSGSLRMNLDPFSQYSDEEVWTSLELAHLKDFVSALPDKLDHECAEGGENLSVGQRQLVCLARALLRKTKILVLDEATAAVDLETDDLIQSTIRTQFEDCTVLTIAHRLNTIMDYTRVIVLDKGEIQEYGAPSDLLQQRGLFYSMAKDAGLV
Method in brief: (§2)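 H-69AR (MRP1) or MCF-7/MX (BCRP) cells were plated in 96-well plates and treated with chemotherapy drugs plus the test agent as in the Pgp reversal assay: 2000 cells/well, 6 days, MTT read-out. IC50 values came from triplicate dose–response curves. Cells were grown in RPMI 1640 with 10% FBS at 37 °C, 5% CO2.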

[6] = target: T2, Broad substrate specificity ATP-binding cassette transporter ABCG2 (Homo sapiens, UniProt Q9UNQ0); assay: Inhibition of BCRP-mediated drug resistance in human multidrug-resistant MCF7/MX cells; type: cell-based; method in brief: as §2
T2 sequence (Q9UNQ0 whole entry): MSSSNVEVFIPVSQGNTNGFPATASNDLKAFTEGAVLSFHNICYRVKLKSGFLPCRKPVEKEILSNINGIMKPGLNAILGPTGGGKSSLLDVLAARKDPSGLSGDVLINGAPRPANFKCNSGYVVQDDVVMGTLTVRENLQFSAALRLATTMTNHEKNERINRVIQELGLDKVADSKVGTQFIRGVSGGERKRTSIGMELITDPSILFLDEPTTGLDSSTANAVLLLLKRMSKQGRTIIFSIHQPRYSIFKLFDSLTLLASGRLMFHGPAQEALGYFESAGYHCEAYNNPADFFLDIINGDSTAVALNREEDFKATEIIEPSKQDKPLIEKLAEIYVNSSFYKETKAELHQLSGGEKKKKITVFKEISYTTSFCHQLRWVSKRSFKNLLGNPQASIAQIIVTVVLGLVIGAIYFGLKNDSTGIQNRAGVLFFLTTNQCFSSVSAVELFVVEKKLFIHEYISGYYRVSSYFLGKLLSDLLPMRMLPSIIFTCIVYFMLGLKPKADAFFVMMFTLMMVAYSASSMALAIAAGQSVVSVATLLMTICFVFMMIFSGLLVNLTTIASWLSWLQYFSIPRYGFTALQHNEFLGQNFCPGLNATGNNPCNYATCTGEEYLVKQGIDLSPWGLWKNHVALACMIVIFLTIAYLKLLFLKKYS

[7] = target: T1, ATP-dependent translocase ABCB1; assay: Inhibition of MDR1 in human multidrug-resistant SW480TR cells assessed as increase in calcein AM accumulation by fluorescence microscopy; type: cell-based
Method in brief: (§3)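 Vybrant calcein AM efflux assay. Resistant cells (5000/well) were cultured for 24 h, then treated in triplicate with a range of test-agent concentrations for 1 h, followed by calcein AM for 30 min. Intracellular calcein fluorescence was imaged by fluorescence microscopy, and accumulation was compared across doses.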

[8] = target: T1, ATP-dependent translocase ABCB1; assay: Inhibition of MDR1 in human multidrug-resistant MCF7adr cells assessed as increase in calcein AM accumulation by fluorescence microscopy; method in brief: as §3
[9] = target: T1, ATP-dependent translocase ABCB1; assay: Inhibition of MDR1 in human multidrug-resistant SW480TR cells assessed drug level causing half maximal reversal of calcein AM accumulation deficit by fluorescence microscopy; type: cell-based; details: read-out: INH; method in brief: as §3
[10] = target: T1, ATP-dependent translocase ABCB1; assay: Inhibition of MDR1 in human multidrug-resistant MCF7adr cells assessed drug level causing half maximal reversal of calcein AM accumulation deficit by fluorescence microscopy; details: read-out: INH; method in brief: as §3
[11] = target: T1, ATP-dependent translocase ABCB1; assay: Inhibition of MDR1 in human multidrug-resistant SW480TR cells assessed drug level causing maximal reversal of calcein AM accumulation deficit by fluorescence microscopy; type: cell-based; method in brief: as §3
[12] = target: T1, ATP-dependent translocase ABCB1; assay: Inhibition of MDR1 in human multidrug-resistant MCF7adr cells assessed drug level causing maximal reversal of calcein AM accumulation deficit by fluorescence microscopy; method in brief: as §3
[13] = target: T1, ATP-dependent translocase ABCB1; assay: Inhibition of MDR1 in human multidrug-resistant SW480TR cells assessed as potentiation of doxorubicin-induced apoptosis at 1 uM incubated for 72 hrs by M30-apoptosense ELISA assay; type: cell-based
Method in brief: (§4)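 MCF-7adr or SW480_TR cells were seeded at 8000/well for 24 h, then treated for 72 h with 0.5 μM doxorubicin, 1 μM test agent, or both. Cells were lysed with 10% NP-40, and apoptosis was quantified by M30-Apoptosense ELISA following kit instructions.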

[14] = target: T1, ATP-dependent translocase ABCB1; assay: Inhibition of MDR1 in human multidrug-resistant MCF7adr cells assessed as potentiation of doxorubicin-induced apoptosis at 1 uM incubated for 72 hrs by M30-apoptosense ELISA assay; method in brief: as §4
[15] = target: T1, ATP-dependent translocase ABCB1; assay: Inhibition of MDR1 in human multidrug-resistant SW480TR cells assessed as potentiation of doxorubicin-induced cell death at 1 uM incubated for 72 hrs by MTT assay; type: cell-based
[16] = target: T1, ATP-dependent translocase ABCB1; assay: Inhibition of MDR1 in human multidrug-resistant MCF7adr cells assessed as potentiation of doxorubicin-induced cell death at 1 uM incubated for 72 hrs by MTT assay
Mus musculus [17] = assay: Toxicity in human multidrug-resistant […] cells xenografted in Crl:SHO-Prkdc'SCIDHr'hr nude mouse assessed as mortality incidence at 50 mg/kg, ip dosed twice weekly for two weeks starting two weeks post tumor cells implantation; type: organism-based; parameters: dose 50 mg/kg, route intraperitoneal; details: in vivo
Method in brief: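 […] cells injected subcutaneously with matrigel on day one. Dosing began two weeks later: ip injection twice a week for two weeks, given alone (50 mg/kg) or with paclitaxel (20 mg/kg); saline-injected controls. Mice checked daily for health and tumor growth. Toxicity judged from animal weight and mortality.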

Mus musculus [18] = assay: Toxicity in human multidrug-resistant SKOV-3TR cells xenografted in Crl:SHO-Prkdc'SCIDHr'hr nude mouse assessed as effect on body weight at 50 mg/kg, ip dosed twice weekly for two weeks starting two weeks post tumor cells implantation; details: in vivo
SKOV-3TR (Homo sapiens) [19] = assay: Antitumor activity against human multidrug-resistant SKOV-3TR cells xenografted in Crl:SHO-Prkdc'SCIDHr'hr nude mouse assessed as tumor growth inhibition at 50 mg/kg, ip dosed twice weekly for two weeks starting two weeks post tumor cells implantation
SKOV-3TR (Homo sapiens) [20] = assay: Potentiation of 20 mg/kg, ip paclitaxel antitumor potency in human multidrug-resistant SKOV-3TR cells xenografted in Crl:SHO-Prkdc'SCIDHr'hr nude mouse assessed as increase in tumor growth inhibition at 50 mg/kg, ip dosed twice weekly for two weeks starting two weeks post tumor cells implantation

With `COc1ccc(-c2cc([C@H](O)[C@@H]3CCCCN3)c3ccccc3n2)cc1.Cl` the “inhibition (INH)” value [1] was “Active”, the “inhibition (INH)” value [2] was “Active” and the “inhibition (INH)” value [3] was “Active”.
For `COc1ccc(-c2cc([C@@H](O)[C@@H]3CCCCN3)c3ccccc3n2)cc1.Cl`, the “inhibition (INH)” value [1] was “Not Active”, the “inhibition (INH)” value [2] was “Not Active” and the “inhibition (INH)” value [3] was “Not Active”.
With `CC(=O)O[C@H]1C(=O)[C@@]2(C)[C@H]([C@H](OC(=O)c3ccccc3)[C@]3(O)C[C@H](OC(=O)[C@H](O)[C@@H](NC(=O)c4ccccc4)c4ccccc4)C(C)=C1C3(C)C)[C@]1(OC(C)=O)CO[C@@H]1C[C@@H]2O` the “growth inhibition (GI)” value (SKOV-3TR (Homo sapiens) [4]) was “inactive”.
In the case of `COc1ccc(-c2cc([C@@H](O)[C@H]3CCCCN3)c3ccccc3n2)cc1.Cl`, the “inhibition (INH)” value [1] is reported as “Active”, the “inhibition (INH)” value [2] is reported as “Active” and the “inhibition (INH)” value [3] is reported as “Active”.
`COc1ccc(-c2cc([C@H](O)[C@H]3CCCCN3)c3ccccc3n2)cc1` was tested, and the “inhibition (INH)” value [5] was “Not Active”, the “inhibition (INH)” value [6] was “Not Active” and the “inhibition (INH)” value [1] was “Active”. For the same molecule, the “inhibition (INH)” value [2] was “Active”, the “inhibition (INH)” value [3] was “Active” and the “inhibition (INH)” value [7] was “Dose-dependent effect”. The “inhibition (INH)” value [8] was “Dose-dependent effect”, the IC50 [9] was 100 nM and the IC50 [10] was 100 nM. The INH [11] was 500 nM, the INH [12] was 500 nM and the “inhibition (INH)” value [13] was “Active”. For the same molecule, the “inhibition (INH)” value [14] was “Active”, the “inhibition (INH)” value [15] was “Active” and the “inhibition (INH)” value [16] was “Active”. The Activity (Mus musculus [17]) was “Non-toxic”, the Activity (Mus musculus [18]) was “Non-toxic” and the “growth inhibition (GI)” value (SKOV-3TR (Homo sapiens) [19]) was “inactive”. The Activity (SKOV-3TR (Homo sapiens) [20]) was “Active”.
